Active and inactive are the calls of the source. No cut-off for these calls is given here.
How the values were obtained:
[1] = system: Splenocyte; assay: Immunostimulating activity in Swiss albino mouse Splenocytes assessed as increase in ConA-induced IFN-gamma secretion at 2.5 uM by ELISA; assay type: functional, cell-based
How it was run: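 IFN-γ was measured by ELISA in supernatants of splenocytes (2 × 10^6 cells/well). Cells were unstimulated, stimulated with Con A (10 μM), or given Con A plus compound (2.5 or 5 μM) for 24 h. Mean ± SEM, n = 5.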

[2] = biological target: T1, Alpha-mannosidase (Canavalia ensiformis, UniProt C0HJB3); assay: Inhibition of jack bean alpha-mannosidase using 10 mM p-nitrophenyl-alpha-D-mannopyranoside as substrate
T1 sequence (C0HJB3 whole entry): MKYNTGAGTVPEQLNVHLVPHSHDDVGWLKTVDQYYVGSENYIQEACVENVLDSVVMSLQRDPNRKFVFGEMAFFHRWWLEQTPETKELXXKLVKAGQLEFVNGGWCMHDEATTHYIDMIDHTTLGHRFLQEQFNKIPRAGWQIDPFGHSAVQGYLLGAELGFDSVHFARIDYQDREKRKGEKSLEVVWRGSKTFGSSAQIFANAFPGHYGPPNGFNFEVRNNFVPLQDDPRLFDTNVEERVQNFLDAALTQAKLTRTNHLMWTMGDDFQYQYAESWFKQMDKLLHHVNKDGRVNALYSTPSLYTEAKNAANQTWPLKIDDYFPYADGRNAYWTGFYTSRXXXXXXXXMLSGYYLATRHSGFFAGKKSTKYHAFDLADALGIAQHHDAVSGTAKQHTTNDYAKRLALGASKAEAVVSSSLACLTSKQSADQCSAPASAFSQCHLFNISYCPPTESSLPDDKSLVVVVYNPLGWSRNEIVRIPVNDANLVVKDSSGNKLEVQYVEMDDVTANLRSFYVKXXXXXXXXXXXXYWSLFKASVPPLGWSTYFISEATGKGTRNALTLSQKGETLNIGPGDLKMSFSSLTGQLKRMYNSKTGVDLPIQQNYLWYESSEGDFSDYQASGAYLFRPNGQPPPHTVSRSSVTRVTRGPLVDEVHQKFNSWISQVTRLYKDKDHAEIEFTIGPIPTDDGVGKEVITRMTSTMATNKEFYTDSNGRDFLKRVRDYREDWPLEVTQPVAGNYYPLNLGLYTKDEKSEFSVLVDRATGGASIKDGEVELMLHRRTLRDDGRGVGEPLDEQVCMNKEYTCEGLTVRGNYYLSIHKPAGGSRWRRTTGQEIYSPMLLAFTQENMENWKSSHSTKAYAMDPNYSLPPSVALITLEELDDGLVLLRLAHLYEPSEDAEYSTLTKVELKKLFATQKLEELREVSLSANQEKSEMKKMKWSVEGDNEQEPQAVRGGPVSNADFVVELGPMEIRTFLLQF
How it was run: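 Jack bean α-mannosidase (0.1 U cm−3) was preincubated with compound 1 h at 37 °C. Reaction used 10 mM p-nitrophenyl-α-D-mannopyranoside in 100 mM citrate pH 4.5, 10 min at 37 °C, stopped with 200 mM borate pH 9.8. Read at 420 nm. IC50 and Ki were determined, Ki from Lineweaver–Burk double-reciprocal plots. Mean of five assays.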

[3] = biological target: T2, Beta-galactosidase (Bos taurus, UniProt Q58D55); assay: Inhibition of bovine liver beta-galactosidase using 10 mM p-nitrophenyl-beta-D-galactopyranoside as substrate
T2 sequence (Q58D55 whole entry): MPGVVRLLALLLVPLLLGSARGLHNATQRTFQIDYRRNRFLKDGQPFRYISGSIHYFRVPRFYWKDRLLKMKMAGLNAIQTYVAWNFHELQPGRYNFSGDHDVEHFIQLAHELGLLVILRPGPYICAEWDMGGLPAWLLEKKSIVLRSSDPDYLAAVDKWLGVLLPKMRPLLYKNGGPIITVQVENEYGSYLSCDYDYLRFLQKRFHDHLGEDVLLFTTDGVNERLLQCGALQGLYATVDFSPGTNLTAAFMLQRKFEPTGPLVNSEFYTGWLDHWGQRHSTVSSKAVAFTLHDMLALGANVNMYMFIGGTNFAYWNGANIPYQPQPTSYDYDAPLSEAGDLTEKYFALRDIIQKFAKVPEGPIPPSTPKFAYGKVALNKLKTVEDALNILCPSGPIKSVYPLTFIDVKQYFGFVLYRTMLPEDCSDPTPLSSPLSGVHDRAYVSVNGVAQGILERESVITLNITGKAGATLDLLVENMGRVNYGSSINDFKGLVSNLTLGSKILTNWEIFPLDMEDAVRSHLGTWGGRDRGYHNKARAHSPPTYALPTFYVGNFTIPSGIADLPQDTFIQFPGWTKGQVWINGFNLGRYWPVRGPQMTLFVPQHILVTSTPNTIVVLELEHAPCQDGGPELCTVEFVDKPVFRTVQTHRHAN
How it was run: (§1)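 Enzyme (0.1 U/cm3; A. niger α-galactosidase or bovine liver β-galactosidase) was preincubated with inhibitor for 1 h at 37 °C. Substrate was 10 mM p-nitrophenyl α- or β-D-galactopyranoside in 200 mM sodium acetate, reacted 10 min at 37 °C. The reaction was stopped with 200 mM borate pH 9.8 and released p-nitrophenol read at 420 nm. Ki came from Lineweaver–Burk plots; values are the average of five assays.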

[4] = Cytotoxicity against Swiss albino mouse Splenocytes assessed as cell proliferation at 0.5 to 5 uM after 72 hrs by MTT assay; assay type: cell-based; conditions: splenocyte
How it was run: (§2)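 Swiss albino mouse splenocytes (2 × 10^6 cells/well) were treated with Con A alone or with test samples at final 0.5, 1, 2.5 and 5 μM. Con A is given as final 10 μg/mL in methods and 10 μM in text. Cells were held 72 h at 37 °C, 5% CO2, in RPMI with 10% FCS, then read by MTT. Values are % of Con A-treated cells (100%), mean ± SEM, n = 5.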

[5] = system: Splenocyte; assay: Immunostimulating activity in Swiss albino mouse Splenocytes assessed as increase in ConA-induced cell proliferation upto 2.5 uM after 72 hrs by MTT assay; assay type: functional, cell-based; how it was run: as §2
[6] = system: Splenocyte; assay: Immunostimulating activity in Swiss albino mouse Splenocytes assessed as increase in IL-6 secretion at 2.5 uM by ELISA in presence of 10 uM ConA relative to control; assay type: functional
How it was run: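 Splenocytes (2 × 10^6 cells/well) were stimulated with 10 μM Con A plus compound (2.5 or 5 μM). Supernatant IL-6 was measured by sandwich ELISA: sample 2 h at 37 °C, biotinylated antibody 1 h, streptavidin–HRP, then substrate in the dark. Absorbance was read at 550 nm with 450 nm correction against an IL-6 standard curve. Mean ± SEM, n = 5.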

[7] = system: Oryza sativa; assay: Inhibition of rice alpha-glucosidase at 1 mM using 10 mM p-nitrophenyl-alpha-D-glucopyranoside as substrate
How it was run: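 Rice α-glucosidase (0.1 U cm−3) was preincubated with compound 1 h at 37 °C. Reaction used 10 mM p-nitrophenyl-α-D-glucopyranoside in 100 mM phosphate pH 6.8, 10 min at 37 °C, stopped with 0.1 M Na2CO3. p-Nitrophenol was read at 420 nm. NI means no 50% inhibition at 1 mM. Ki came from Lineweaver–Burk plots. Average of five assays.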

[8] = system: Splenocyte; assay: Immunostimulating activity in Swiss albino mouse Splenocytes assessed as ConA-induced cell proliferation > 5 uM after 72 hrs by MTT assay; assay type: functional, cell-based
[9] = Inhibition of bovine liver beta-glucosidase using 10 mM p-nitrophenyl-[…]-D-glucopyranoside as substrate; set-up: species or system Bos taurus
[10] = system: Splenocyte; assay: Immunostimulating activity in Swiss albino mouse Splenocytes assessed as decrease in ConA-induced IL-4 secretion at 2.5 uM by ELISA; assay type: functional
How it was run: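 Supernatants came from Con A-stimulated splenocytes (2 × 10^6 cells/well) with compound at 2.5 or 5 μM. They were spun 2000g for 5 min and stored at −70 °C. IL-4 was measured by ELISA: sample 2 h at 37 °C, then peroxidase conjugate 1 h, substrate developed in the dark. Absorbance was read at 550 nm with 450 nm correction and quantified from an IL-4 standard curve. n = 5.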

[11] = Inhibition of aspergillus niger alpha-galactosidase using 10 mM p-nitrophenyl-alpha-D-galactopyranoside as substrate; how it was run: as §1
[12] = system: Splenocyte; assay: Immunostimulating activity in Swiss albino mouse Splenocytes assessed as increase in ConA-induced IFN-gamma secretion at 5 uM by ELISA; assay type: functional, cell-based
How it was run: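 Splenocyte supernatants (2 × 10^6 cells/well) were collected after 24 h stimulation with Con A 10 μM alone or with compound at 5 μM. Unstimulated cells served as control. IFN-γ was quantified by sandwich ELISA; mean ± SEM, n = 5.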

[13] = biological target: T3, Alpha-mannosidase (Canavalia ensiformis) (UniProt C0HJB3); assay: Inhibition of jack bean alpha-mannosidase at 1 mM using 10 mM p-nitrophenyl-alpha-D-mannopyranoside as substrate
T3 sequence (whole entry): T1 sequence (C0HJB3 whole entry)
How it was run: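 Jack bean α-mannosidase (0.1 U/cm3) was preincubated with inhibitor for 1 h at 37 °C. Substrate was 10 mM p-nitrophenyl α-D-mannopyranoside in 100 mM citrate pH 4.5, reacted 10 min at 37 °C. The reaction was stopped with 200 mM borate pH 9.8 and absorbance read at 420 nm. Ki came from Lineweaver–Burk plots; average of five assays. NI means under 50% inhibition at 1 mM.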

[14] = system: Splenocyte; assay: Immunostimulating activity in Swiss albino mouse Splenocytes assessed as decrease in ConA-induced IL-4 secretion at 5 uM by ELISA; assay type: functional
[15] = system: Splenocyte; assay: Immunostimulating activity in Swiss albino mouse Splenocytes assessed as increase in IL-6 secretion at 5 uM by ELISA in presence of 10 uM ConA relative to control; assay type: functional
How it was run: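 Supernatants came from splenocytes (2 × 10^6/well) treated with Con A 10 μM plus compound at 5 μM. IL-6 was measured by ELISA: samples 2 h at 37 °C, biotinylated antibody 1 h, then streptavidin–HRP and substrate developed in the dark. Read at 550 nm with 450 nm correction and quantified from an IL-6 standard curve; mean ± SEM, n = 5.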

[16] = system: Splenocyte; assay: Immunostimulating activity in Swiss albino mouse Splenocytes assessed as increase in ConA-induced cell proliferation upto 5 uM after 72 hrs by MTT assay; assay type: functional, cell-based
How it was run: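 Splenocytes (2 × 10^6/well) from Swiss albino mice were treated with Con A (methods give final 10 μg/mL; results give 10 μM), alone or with compound at final 0.5, 1, 2.5 and 5 μM. Incubation was 72 h at 37 °C, 5% CO2, in RPMI with 10% FCS. Readout by MTT, expressed as % of Con A-treated cells (100%); mean ± SEM, n = 5.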

Row | Compound | Activity [1] | IC50 [2] | Ki [2] | IC50 [3] | Ki [3] | Activity [4] | Activity [5] | fold change (FC) [6] | inhibition [7] | Activity [8] | IC50 [9] | Ki [9] | inhibition at 2.5 µM [10] | IC50 [11] | Ki [11] | Activity [12] | inhibition [13] | inhibition at 5 µM [14] | fold change (FC) [15] | Activity [16]
1 | O=C1CC[C@@]2(CO)[C@@H](O)[C@H](O)[C@H](O)CN12 | Active | 1.3 µM | 0.9 µM | 7.2 µM | 3.1 µM | Non-toxic | Active | 8.2 | < 50% | inactive | 46 µM | 24 µM | 34% | 630 µM | 68 µM |  |  |  |  | 
2 | O=C1CC[C@@]2(CO)[C@@H](O)[C@H](O)[C@@H](O)CN12 | Active | 0.075 µM | 0.043 µM | 5.6 µM | 2.4 µM | Non-toxic | Active | 9 | < 50% | inactive | 39 µM | 19 µM | 47% | 130 µM | 14 µM |  |  |  |  | 
3 | OC[C@@]12CCCN1C[C@H](O)[C@@H](O)[C@@H]2O |  |  |  | 2.3 µM | 1 µM | Non-toxic |  |  | < 50% | inactive | 202 µM | 102 µM |  | 0.24 µM | 0.54 µM | Active | < 50% | 34% | 4.4 | Active
4 | OC[C@]12CCCN1C[C@H](O)[C@@H](O)[C@@H]2O |  |  |  | 3.6 µM | 1.5 µM | Non-toxic |  |  | < 50% | inactive | 116 µM | 95 µM |  | 0.13 µM | 0.09 µM | Active | < 50% | 31% | 4.1 | Active
5 | OC[C@@]12CCCN1C[C@@H](O)[C@@H](O)[C@@H]2O |  |  |  | 1.2 µM | 0.5 µM | Non-toxic |  |  | < 50% | inactive | 156 µM | 86 µM |  | 0.63 µM | 0.44 µM | Active | < 50% | 31% | 3.7 | Active

From ChEMBL document CHEMBL3621047, “Quaternary Indolizidine and Indolizidone Iminosugars as Potential Immunostimulating and Glycosidase Inhibitory Agents: Synthesis, Conformational Analysis, Biological Activity, and Molecular Docking Study” (J Med Chem, 2015)
